tolC growth inh = E. coli tolC mutant growth inhibition; E. coli BW25113 tolC mutant growth, OD615; growth inhibition, % at 10 µM (by protocol); 65,000 compounds, 2.2% hits; AID 573;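 active = growth inhibition at or above a cutoff equal to the mean over every tested compound plus 3 SD, cut at about 60% in these data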;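 also: growth measured after 20 h incubation at 37 °C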
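System: E. coli ΔtolC::kan strain BW25113; Buffer or medium: LB broth supplemented with 50 µg/mL kanamycin; Compound: 10 µM final, single dose; Incubation: bacterial growth with compound for 20 h at 37 °C; Signal: A615 absorbance measurement; Evaluation: growth inhibition in percent.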
E coli WT exp = growth inhibitors of E. coli BW25113 wild type. 98,000 compounds, 0.15% hits. OD600 absorbance. growth inhibition, % at 100 µM. AID 710;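 active = growth inhibition above about 50% at one test dose, limit read from the data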;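 also: growth measured after 20 h incubation at 37 °C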
H69AR growth 86K = blocks growth of human H69AR lung tumor cells | H69AR lung tumor viability, ATP luminescence, 72 h; stronger effect = lower value | viability, % at 10 µM | 85,000 compounds, 6% hits;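 active = viability at or below 40%; inactive = viability above 40%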;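 also: multidrug resistant small cell line overexpressing MRP-1 efflux transporter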
Jurkat tox 60K = cytotoxicity toward Jurkat cells; inhibition, % at 4 µM; Jurkat E6.1 viability, ATP luminescence, 48 h; 56,000 compounds, 1.2% hits;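 active = inhibition above the mean inhibition of all tested compounds plus 3 SD, cut at about 28% in these data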
Fibroblast inh = blocks proliferation of human lung fibroblasts | LL 47 human lung fibroblast viability, ATP luminescence; stronger effect = lower value | viability, % at 10 µM | 85,000 compounds, 1.1% hits | AID 719;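 active = viability at or below 50% in the single dose screen; inactive = viability above 50%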;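 also: compound exposure lasted 72 h before the ATP readout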
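Material: human LL 47 lung fibroblast cells; quantity: 1,150 cells/well; medium: IMEM plus 15% FBS; doses: 0.1% DMSO in all compound wells; timing: overnight attachment after seeding, then 72 h compound exposure at 37 °C; detection: CellTiter-Glo luminescence; measure: % viability of median cell-only signal; controls: cell-only wells, no compound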
HUVEC prolif 384 = inhibitors of human endothelial cell proliferation; HUVEC proliferation, CellTiter-Glo luminescence, 72 h; stronger effect = lower value; viability, % at 10 µM (by protocol); 86,000 compounds, 1.1% hits; AID 648;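 active = viability at or below 30%; inactive = viability above 30%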
Hits are given with their value; i = inactive; nt = no result shown. In the library only some 6.4% were active in any assay of this set; here they are far more common.

SMILES	tolC growth inh	E coli WT exp	H69AR growth 86K	Jurkat tox 60K	Fibroblast inh	HUVEC prolif 384
COc1ccc(S(=O)(=O)n2cnc3cc(C)c(C)cc32)cc1	i	i	i	i	i	i
COc1ccccc1C(=O)NNC1=C(C(=O)C(F)(F)F)CCC1	nt	i	nt	nt	nt	nt
CC(C)NCCCOc1ccc(C(C)(C)c2ccccc2)cc1	nt	i	i	nt	i	i
O=C(NCc1ccc(OC(F)(F)F)cc1)C1CC(c2c(Cl)cccc2Cl)=NO1 (configuration not stated)	nt	i	nt	nt	nt	nt
Cn1c(=O)c2c(nc(NC(Cc3ccccc3)C(=O)O)n2Cc2ccccc2)n(C)c1=O (configuration not stated)	i	i	nt	i	nt	nt
CCOc1nc(Nc2ccc(OC)c(Cl)c2)nc(OCC)n1	nt	i	36.4	nt	i	i
CCN(CC)S(=O)(=O)c1cccc(C(=O)Nc2cccc(C)c2)c1	nt	i	25	nt	i	i
O=C(c1cn(-c2ccccc2)nc1-c1ccccc1)n1nnc2ccccc21	nt	i	i	nt	i	i
Cn1c(=O)c2c(nc(NCc3ccco3)n2C/C=C/c2ccccc2)n(C)c1=O	i	nt	i	49	i	i
CC(C)Cn1cc(C(=O)N2CCN(c3ccccn3)CC2)c2c3ccccc3n(C)c2c1=O	i	i	38.4	i	i	i
Cc1cc(NC(=O)CSc2nc3cc4c(cc3c(=O)n2CCc2ccccc2)OCO4)no1	i	i	10	nt	i	16
O=C(CN1CCC(c2nc3ccccc3s2)CC1)NCc1cccs1	i	i	i	28	i	i
COc1ccc2cc3cc(C(=O)NC(C)C)oc3nc2c1	nt	i	i	nt	i	i
O=C(O)CC1CCC(=C(Cl)Cl)C1 (configuration not stated)	i	i	1.3	i	i	i
CNC(=O)N(C1=NCC(C)(C)S1)c1ccc(F)c(Cl)c1	i	i	15.2	48.6	i	i
CCOc1ccccc1NC(=O)c1cc(CC(C)C)oc1C	75.2	i	i	i	i	i
Cc1c(C(C)O)nnn1-c1nonc1N (configuration not stated)	i	i	i	i	i	i
Cc1cc(=O)[nH]c(SCC(=O)Nc2ccc(Br)cc2)c1C#N	nt	i	31	nt	i	i
CC1Cc2ccccc2N1C(=O)CSc1nc2c(c(=O)n(C)c(=O)n2C)n1Cc1ccc(F)cc1 (configuration not stated)	nt	nt	11	nt	30	i
CC1CCCN(C(=O)C(C)Sc2nc(-c3ccccc3)cc(C(F)(F)F)n2)C1 (configuration not stated)	nt	i	i	nt	i	i
COc1ccc(NC(=O)CSc2nc3ccccc3c(=O)n2-c2ccc3c(c2)OCO3)c(OC)c1	i	i	9.4	i	i	i
Cc1ccc(S(=O)(=O)Cc2ccc(C(=O)N3CCN(c4ccc(F)cc4)CC3)o2)cc1	i	i	20	i	i	i
COc1c[nH]n(C2CCCCC2)c(=O)c1=O	i	i	i	i	i	i
CC(C)(C)C1=Nn2c(nnc2-c2ccccn2)SC1	i	i	i	nt	i	i
Cn1cc(Cl)c(C(=O)N2CCN(c3ncccn3)CC2)n1	i	i	nt	i	nt	nt
SMILES	tolC growth inh	E coli WT exp	H69AR growth 86K	Jurkat tox 60K	Fibroblast inh	HUVEC prolif 384
CCOc1ccc2nc(NC(=O)CSC3=NCCS3)sc2c1	i	i	1.1	i	i	i
CC(NC(=O)c1ccco1)C(c1cccs1)N1CCOCC1 (configuration not stated)	i	i	nt	i	nt	nt
CC1CCCN(C(=O)CSCC(=O)N=c2sc3ccccc3n2C)C1 (configuration not stated)	i	i	i	nt	i	i
COc1ccc(C(=O)NC(=O)Nc2cc(C)ccn2)cc1	i	i	39.8	i	i	i
COC(=O)c1ccccc1NC(=O)C1CC(=O)N(c2ccc(C)cc2)C1 (configuration not stated)	nt	i	35	nt	i	i
N#CC1=C2SCN(Cc3ccco3)CN2C(=O)CC1c1cccc2ccccc12 (configuration not stated)	i	i	i	i	i	i
CC(=O)Cc1nsc(NC(=O)c2cccs2)n1	nt	i	i	nt	i	i
O=S(=O)(NCCn1ccc2ccccc21)c1ccccc1	nt	i	i	nt	i	i
CCCCSC1=C(C#N)C(c2ccccc2C)C(C(=O)OCC)C(=O)N1 (configuration not stated)	71.4	i	i	i	i	i
